3 molecules from ChEMBL document CHEMBL4376900, “Structure-Activity Relationship of Antischistosomal Ozonide Carboxylic Acids” (J Med Chem, 2020) can be followed below.

In series [1] the test system is Schistosoma mansoni. Put plainly: Antischistosomal activity against Schistosoma mansoni infected in mouse assessed as reduction in juvenile worm burden at 200 mg/kg, po administered as single dose relative to control. It is filed as functional. More on the design: scale not given: the % may be the effect or the level left. The method in brief: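 Female NMRI mice, 4 weeks old, infected subcutaneously with about 100 S. mansoni cercariae. Juvenile-stage treatment was a single oral dose on day 21 post-infection in 7% v/v Tween 80 / 3% v/v ethanol (10 mL/kg). Untreated infected mice (n = 8) served as controls. Necropsy by CO2 21 days post-treatment, with worms picked, sexed and counted.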

Series [2] can be described thus: Partition coefficient, logD of the compound at pH 7.4 by HPLC analysis. It is filed as physicochemical. As to conditions: octanol/water.
Series [3] is described as follows: Kinetic solubility in pH 6.5 phosphate buffer incubated for 30 mins by nephelometry. The format is physicochemical. As to conditions: read-out: Kinetic_solubility. The method in brief: (§1)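 DMSO stocks (10 mg/mL) diluted into pH 6.5 phosphate buffer or 0.01 M HCl (about pH 2.0) at 1% final DMSO. After 30 min, a solubility range was determined by nephelometry.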

Series [4] is described as follows: Kinetic solubility in pH 2.0 0.01M HCl buffer incubated for 30 mins by nephelometry. The format is physicochemical. As to conditions: read-out: Kinetic_solubility. Summed up:
as §1

In another series the target is Albumin (Homo sapiens, UniProt P02768). Put plainly: Protein binding to human albumin by HPLC analysis. It is filed as ADME. Conditions: isolated protein. Summed up: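 Binding estimated chromatographically using a gradient HPLC method derived from the Valko approach.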
Sequence of Albumin (P02768 whole entry): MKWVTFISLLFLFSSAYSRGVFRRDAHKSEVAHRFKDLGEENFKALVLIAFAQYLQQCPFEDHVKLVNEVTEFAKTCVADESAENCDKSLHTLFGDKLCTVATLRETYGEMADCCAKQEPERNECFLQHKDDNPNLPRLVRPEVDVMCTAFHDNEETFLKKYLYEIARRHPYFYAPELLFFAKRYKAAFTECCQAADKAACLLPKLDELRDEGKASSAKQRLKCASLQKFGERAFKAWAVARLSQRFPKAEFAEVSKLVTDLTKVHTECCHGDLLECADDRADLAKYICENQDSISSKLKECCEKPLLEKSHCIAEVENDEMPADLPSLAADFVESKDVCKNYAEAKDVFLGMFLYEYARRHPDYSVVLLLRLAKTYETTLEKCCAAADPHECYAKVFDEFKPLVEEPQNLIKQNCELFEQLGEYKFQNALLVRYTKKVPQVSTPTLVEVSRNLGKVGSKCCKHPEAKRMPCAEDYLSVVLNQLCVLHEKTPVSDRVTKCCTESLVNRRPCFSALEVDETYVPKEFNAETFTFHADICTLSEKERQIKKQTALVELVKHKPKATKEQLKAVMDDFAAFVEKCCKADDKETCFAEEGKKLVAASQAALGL
The test system of series [5] is Schistosoma mansoni. Put plainly: Antischistosomal activity against Schistosoma mansoni infected in mouse assessed as reduction in adult worm burden at 400 mg/kg, po administered as single dose relative to control. The format is functional. Details: scale not given: the % may be the effect or the level left.
The test system of series [6] is Schistosoma japonicum. The experiment in a line: Antischistosomal activity against Schistosoma japonicum infected in mouse assessed as reduction in adult worm burden at 400 mg/kg, po administered as single dose relative to control. More on the design: scale not given: the % may be the effect or the level left. The format is functional.
The subject of the next series is Schistosoma haematobium. The experiment in a line: Antischistosomal activity against Schistosoma haematobium infected in mouse assessed as reduction in adult worm burden at 400 mg/kg, po administered as single dose relative to control. The format is functional. More on the design: scale not given: the % may be the effect or the level left.
Series [7] deals with Schistosoma mansoni. Put plainly: Antischistosomal activity against Schistosoma mansoni. It is filed as functional, organism-based.
The test system of series [8] is Schistosoma japonicum. Put plainly: Antischistosomal activity against Schistosoma japonicum. The format is functional, organism-based.
A short description of series [9]: Intrinsic clearance in human liver microsomes in presence of NADPH-regenerating system incubated over 60 mins. As to conditions: read-out: CLH. The format is ADME, Microsome. The method in brief:
(§2)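 Compounds incubated at 37 °C with liver microsomes at 0.4 mg/mL protein. Reaction started by adding an NADPH-regenerating system and quenched with acetonitrile containing diazepam internal standard at several time points over 60 min. No-NADPH controls were quenched at 2, 30 and 60 min.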
For orientation: Liver microsomes are vesicles of endoplasmic reticulum, rich in cytochrome P450 enzymes.

Series [10] can be described thus: Intrinsic clearance in mouse liver microsomes in presence of NADPH-regenerating system incubated over 60 mins. It is filed as ADME, Microsome. As to conditions: read-out: CLH. Summed up:
as §2

Series [11] concerns Schistosoma mansoni. The experiment in a line: Antischistosomal activity against Schistosoma mansoni infected in NMRI mouse assessed as reduction in total adult worm burden at 400 mg/kg, po administered as single dose starting on day 49 post-infection and measured at 28 days post treatment relative to control. The format is functional. Details: scale not given: the % may be the effect or the level left.

A further series deals with HFF. Put plainly: Cytotoxicity in HFF assessed as reduction in cell viability up to 50 uM incubated for 24 hrs by Alamar blue sye based assay. As to conditions: human. Summed up: (§3)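 Cells maintained in D10 medium were grown to confluence, then exposed to increasing compound concentrations (0–100 μM) for 24 h. Alamar blue (10 mM) was then added for 4 h, and viability was read as fluorescence.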
(The colour change of resazurin is a common sign of viable cells or microbes.)

The next series deals with U2OS. Put plainly: Cytotoxicity in human U2OS assessed as reduction in cell viability up to 50 uM incubated for 24 hrs by Alamar blue sye based assay. Summed up:
as §3

A further series concerns HEK-293T. The experiment in a line: Cytotoxicity in human HEK293T assessed as reduction in cell viability up to 50 uM incubated for 24 hrs by Alamar blue sye based assay. Summed up: as §3
The nature of series [12]: Cytotoxicity in human HC04 assessed as reduction in cell viability up to 50 uM incubated for 24 hrs by Alamar blue sye based assay. Summed up:
as §3

Structures are written as SMILES. Converted amounts (≈) assume the structure as drawn.

For orientation: logD means lipophilicity at a set pH, counting ionised and neutral species. In the case of `O=C(O)c1ccc([C@H]2CC[C@]3(CC2)OOC2(O3)C3CC4CC(C3)CC2C4)cc1` (stereo not given in full), the Activity in the series on Schistosoma mansoni [1] is on record as 100%. In series [2], this molecule gave a logD of 3. Also, the figures for the solubility kinetic at 0.5 h in [3] and in [4] were less than 3.1 µg/mL and less than 1.6 µg/mL, respectively. On Albumin, the PPB amounted to 98.8%.

A word on the IC50: it is the concentration that inhibits the measured activity by half. For the molecule `O=C(O)COc1ccc([C@H]2CC[C@]3(CC2)OOC2(O3)C3CC4CC(C3)CC2C4)cc1` (stereo not given in full), the Activity with Schistosoma mansoni [5] is listed as 80%; in the series on Schistosoma japonicum [6] it was 69%; in the series on Schistosoma haematobium, 86%; with Schistosoma mansoni [1], 84%. The IC50 in the series with Schistosoma mansoni [7] came to 44 µM; in the series on Schistosoma japonicum [8], 39 µM. For the same molecule, the logD in series [2] was found to be 2.9. For the same molecule, the solubility kinetic at 0.5 h in series [3] was less than 1.6 µg/mL; in series [4] it was 6.3 to 12.5 µg/mL (≈ 15.2 to 30.2 µM).

The molecule `O=C(O)COc1ccc([C@H]2CC[C@]3(CC2)OOC2(O3)C3CC4CC(C3)CC2C4)cc1Cl` (stereo not given in full) gave a logD in [2] of 3.2. Also, the solubility kinetic at 0.5 h in [3] is less than 3.1 µg/mL; in series [4], 3.1 to 6.3 µg/mL (≈ 6.91 to 14 µM). For the same molecule, the values for the microsomal CLint in [9] and in [10] were less than 7 µL/min/mg and 8 µL/min/mg, respectively. At Albumin, this molecule gave a PPB greater than 99.5%. The Activity with Schistosoma mansoni [11] is listed as 84%; in the series on HFF, “Non-Toxic”; in the series with U2OS it was “Non-Toxic”; in the series on HEK-293T it was “Non-Toxic”; in [12] it was “Non-Toxic”.
